Screening data deposited in PubChem by several laboratories.
Only some compounds are listed: those with a hit (about 2.6% of all), similar ones and a draw of the others.
Calb FLC – affects C. albicans growth with fluconazole; growth inhibition, % (concentration not given with the values); C. albicans CaCi-2 (fluconazole-resistant clinical isolate) + fluconazole, Alamar Blue growth, 48 h; hit rate 0.57% among 300,000;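 active = growth inhibition above about 58% in most replicates, limit read from the data, passing the limit was not always enough; inconclusive = exactly half the replicates above a set limit; inactive = most replicates below a set limit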;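 also: all wells also contain fluconazole at 8 µg/ml as a sub-toxic cotreatment; 0% = median of DMSO wells and 100% = median of geldanamycin control wells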
PHOSPHO1 inh – PHOSPHO1 (human) inhibition; inhibition, % at 13.3 µM; hit rate 1.1% among 290,000; recombinant PHOSPHO1, absorbance phosphatase assay; Q8TCT1; in the data active = inhibition above about 60%
Target sequence (Q8TCT1 whole entry, looked up): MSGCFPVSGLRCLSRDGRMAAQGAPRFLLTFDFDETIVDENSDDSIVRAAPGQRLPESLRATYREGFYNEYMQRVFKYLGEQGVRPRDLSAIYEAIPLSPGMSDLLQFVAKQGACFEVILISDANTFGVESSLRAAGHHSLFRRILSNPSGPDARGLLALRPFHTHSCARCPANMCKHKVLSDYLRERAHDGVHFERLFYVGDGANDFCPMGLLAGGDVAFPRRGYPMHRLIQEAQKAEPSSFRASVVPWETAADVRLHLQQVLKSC
VIM-2 inhibitor – inhibitors of Pseudomonas aeruginosa VIM-2 metallo-beta-lactamase | purified VIM-2, nitrocefin hydrolysis, epi-absorbance fluorescence | inhibition, % at 5.6 µM | hit rate 0.89% among 290,000 | AID 1527;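 active = inhibition above the mean of all tested compounds plus 3 SD, cutoff set per screening run, cut at about 7.5% in these data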;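 also: red hydrolysis product quenches plate fluorescence so inhibitors raise well fluorescence; 0% = enzyme with DMSO and 100% = DMSO without enzyme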
ASAP1 inh – ASAP1 ArfGAP inhibition. ASAP1-stimulated ARF1 GTP hydrolysis, GDP FP detection. inhibition, % at 16.5 µM. hit rate 0.19% among 360,000. AID 624377; in the data active = inhibition above about 25%;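 also: 0% = vehicle with enzyme and substrate and 100% = no enzyme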
Target sequence (Q9ULH1 325-724 limits assumed): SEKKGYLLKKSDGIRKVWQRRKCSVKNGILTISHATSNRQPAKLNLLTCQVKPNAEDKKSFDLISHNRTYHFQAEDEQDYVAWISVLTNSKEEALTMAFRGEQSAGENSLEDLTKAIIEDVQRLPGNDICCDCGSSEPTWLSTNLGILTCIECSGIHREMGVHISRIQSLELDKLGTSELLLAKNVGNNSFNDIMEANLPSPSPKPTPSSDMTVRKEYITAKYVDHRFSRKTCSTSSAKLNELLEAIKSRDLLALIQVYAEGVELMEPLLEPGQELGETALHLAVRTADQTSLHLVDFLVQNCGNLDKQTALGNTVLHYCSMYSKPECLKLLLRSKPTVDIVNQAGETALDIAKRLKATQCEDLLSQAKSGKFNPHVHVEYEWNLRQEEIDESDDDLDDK
IMP-1 inhibitor – blocks Pseudomonas aeruginosa IMP-1 metallo-beta-lactamase; inhibition, % at 5.6 µM; purified IMP-1, nitrocefin hydrolysis, epi-absorbance fluorescence; hit rate 0.45% among 290,000;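 active = inhibition above the mean plus 3 SD of all compounds in the same screening run, cut at about 4.5% in these data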;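 also: 0% = IMP-1 with DMSO and 100% = DMSO wells lacking enzyme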
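System: Purified IMP-1 | Read-out basis: Percent enzyme inhibition | Controls: IMP-1 with DMSO as 0%, enzyme-free DMSO as 100% | Replicates: One well per compound | Doses: 5.6 µM nominal single concentration | Detection: Epi-absorbance fluorescence, 480 nm excitation, 530 nm emission | Incubation: 25 °C, 15 min preincubation, 25 min reaction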
ARFGAP1 inhibitor – inhibits rat ARF GTPase activating protein 1; Q62848; Arfgap1-stimulated ARF1 GTP hydrolysis, GDP FP detection; inhibition, % at 16.5 µM; hit rate 0.26% among 360,000; AID 651572;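 active = inhibition above a per-plate limit, mean inhibition of low control wells plus 3 SD, cut at about 25% in these data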;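 also: 0% = DMSO wells with enzyme and 100% = wells lacking Arfgap1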
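material = rat Arfgap1 catalytic domain, aa 1-136 | also added = human ARF1(Δ1-17)-GTP substrate | compound dosing = one concentration, 16.5 µM, DMSO 1.26% | times = GTP hydrolysis reaction 2 h at 25 °C | measured by = FP, GDP Alexa 633 tracer displaced from anti-GDP antibody, 620/688 nm | evaluation = percent inhibition of Arfgap1-stimulated GTP hydrolysis | replication = single well per compound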
ASAP1 GAP conf – ASAP1 inhibition confirmed; inhibition, % at 16.5 µM; ASAP1-stimulated Arf1 GTPase, GDP fluorescence polarization; hit rate 37% among 620; shares compounds with ASAP1 inh;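 active = mean inhibition over triplicates exceeds the hit threshold derived for the earlier primary screening run, cut at about 25% in these data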
ARFGAP1 confirm – rat ARFGAP1 inhibition, confirmed; shares compounds with ARFGAP1 inhibitor; ARFGAP1-stimulated ARF1 GTP hydrolysis, GDP tracer FP; inhibition, % at 16.5 µM; hit rate 30% among 890; AID 651608;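 active = average inhibition over triplicates above the hit cutoff set in the earlier primary screen, cut at about 25% in these data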;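 also: 0% = Arfgap1 plus ARF1-GTP with DMSO and 100% = wells lacking Arfgap1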
Active calls of the source: *; ? = inconclusive; / = not tested or not shown.

SMILES	Calb FLC	PHOSPHO1 inh	VIM-2 inhibitor	ASAP1 inh	IMP-1 inhibitor	ARFGAP1 inhibitor	ASAP1 GAP conf	ARFGAP1 confirm
Cc1c(C=O)c2ccccn2c1C(=O)c1ccccc1Cl	-4	28	2	9	-1	-1	/	/
CCOC(=O)N1CCN(C(=O)CSc2nnc(-c3ccc(C)c(C)c3)o2)CC1	-3	13	-2	-2	-3	9	/	/
O=C(O)c1cc(NN=Nc2cccc([N+](=O)[O-])c2)cc([N+](=O)[O-])c1	1	16	-3	29*	-2	48*	81*	94*
CCC(C)(C)n1nnnc1C(c1cc2cc(C)ccc2[nH]c1=O)N1CCCC1 (configuration not stated)	-5	10	-3	11	-2	-2	/	/
COc1ccccc1Nc1cc2cc(Br)ccc2c(=O)[nH]1	-5	/	/	39*	/	31*	34*	22
Clc1nn2cnnc2c2ccccc12	2	51	0	-2	-4	23	/	/
COc1ccc(/C=N/Nc2cc(C)nc3ccc(OC)cc23)c(OC)c1	-31	19	5	43*	1	33*	93*	93*
O=C(CCS(=O)(=O)c1ccccc1)Nc1nc2cc3c(cc2s1)OCO3	67	20	-1	0	-1	-8	/	/
COc1cc(NC(=O)c2cc3c(C)nc4ccccc4c3o2)cc(OC)c1OC	-2	7	4	33*	-3	47*	69*	52*
COc1cc(/C=N\NC(=O)c2ccc(C)nc2)ccc1OC(=O)c1ccc2c(c1)OCO2	-13	28	-2	29*	-3	29*	38*	75*
COc1ccc2cc3c(N)nn(C(=O)c4ccccc4[N+](=O)[O-])c3nc2c1	-32	-2	-3	-4	-2	15	/	/
CCOP(=O)(O)c1ccccc1OCCOc1ccccc1P(=O)(O)OCC	-1	7	-3	-3	-2	3	/	/
COc1ccc(OC)c(Nc2cc3ccccc3c(=O)[nH]2)c1	17	/	/	30*	/	27*	16	17
C[C@@H](NS(=O)(=O)c1c(F)cccc1F)c1ccccc1	/	/	/	8	/	-16	/	/
COc1ccc2c(c1)CC/C(=C\c1ccc(OC)c(Cn3nc(C)cc3C)c1)C2=O	22	2	-6	46*	-5	29*	56*	8
COc1cc2c(C#N)c(N3CCN(C)CC3)nc(N)c2c(N)n1	0	12	3	-1	-4	12	/	/
CC(=O)c1cccc(Nc2nc(-c3ccccc3)nc3ccccc23)c1	0	-12	1	16	-1	3	/	/
CC(=O)Nc1cc(-c2ccc(N3CCN(C)CC3)cc2)cn2c(-c3ccc(S(C)(=O)=O)cc3)cnc12	/	/	/	69*	/	74*	148*	142*
O=CNc1cc(-c2ccoc2)cn2c(-c3ccc(F)cc3)cnc12	/	/	/	-8	/	-14	/	/
COCC1CN(CCc2ccc(F)cc2)S(=O)(=O)c2c(F)cccc2O1 (configuration not stated)	/	/	/	-2	/	7	/	/
CCN1CCN(Cc2ccc(NC(=O)c3cc(NC(=O)c4cncc(-c5ccc(C#N)cc5)c4)cc(OC)c3)cc2C(F)(F)F)CC1	1	-9	/	57*	/	67*	75*	108*
Cc1[nH][nH]c(=O)c1C(c1ccc(-c2cccc(C(=O)O)c2)o1)c1c(C)[nH][nH]c1=O	-7	33	-4	26*	1	31*	-3	-10
O=C(Nc1cccc(-c2nc3ccccc3[nH]2)c1)c1cccc(NC(=O)c2ccco2)c1	-1	-1	-2	44*	0	77*	76*	123*
Clc1ccc(Cn2cc(/C=N/n3cnnc3)c3ccccc32)c(Cl)c1	?	12	-2	44*	-4	60*	51*	77*
N#Cc1ccc(-c2cccc3nccn23)cc1	/	/	/	-11	/	-6	/	/
SMILES	Calb FLC	PHOSPHO1 inh	VIM-2 inhibitor	ASAP1 inh	IMP-1 inhibitor	ARFGAP1 inhibitor	ASAP1 GAP conf	ARFGAP1 confirm
COc1ccc(-c2ccc3c(N)c(C(=O)NC(C)C)sc3n2)cc1OC	2	2	-3	3	-3	-2	/	/
COc1ccc(NC(=O)N(C)C[C@@H]2OCc3cnnn3CCCC(=O)N([C@@H](C)CO)C[C@@H]2C)cc1	/	/	/	0	/	-4	/	/
Cc1cc(C)c2nc(N3C(=O)C(O)=C(C(=O)c4ccco4)C3c3cccc(O)c3)sc2c1 (configuration not stated)	/	/	/	26*	/	25*	39*	39*
O=[N+]([O-])c1cc(F)c2cccnc2c1O	61	38	0	12	-2	1	/	/
COc1ccc(/C=C2\C(=O)NC(=O)c3ccccc32)cc1OC	/	/	/	44*	/	33*	41*	19
Cc1ccc2nc(SCC(=O)N3CCCCC3)nc(=O)n2c1	1	/	/	29*	/	48*	33*	57*
NC(=O)c1ccc(N=C2C(=O)Nc3ccc([N+](=O)[O-])cc32)cc1	-19	41	-1	40*	1	37*	/	9
CN(C)S(=O)(=O)c1ccc(C(=O)N(c2ccccn2)c2ccccn2)cc1	9	-6	-3	-13	-1	31*	/	-1
CCOc1ccc2nc(SCC(=O)c3cccs3)sc2c1	18	0	-4	10	-9	14	/	/
CC(O)(c1cccc(F)c1)c1nc(-c2ccc3ccccc3c2)cs1 (configuration not stated)	/	/	/	5	/	9	/	/
Oc1ccccc1C=NNC(=S)NN=Cc1ccccc1O	/	/	/	32*	/	55*	58*	71*
N#Cc1ccc(-c2ccc(OCC(=O)NCC(=O)Nc3ccc(F)c(F)c3F)cc2)cc1	-3	-1	-1	37*	-2	58*	51*	80*
O=C(NCc1ccncc1)C(=O)N/N=C/c1ccc(OCc2ccccc2)cc1	-23	40	0	31*	0	58*	41*	99*
COc1ccc(C2C(C(=O)c3ccccc3)N3c4ccccc4C=CC3C2[N+](=O)[O-])cc1 (configuration not stated)	/	28	0	29*	1	27*	12	10
S=C1NC[C@H](Cc2ccccc2)N1CC1CCN(CCCC2CCCCC2)CC1	/	/	/	1	/	-4	/	/
CC1CCN(C(=O)c2ncn3c2C(=O)N[C@H](C)C3)CC1	/	/	/	-3	/	2	/	/
Cc1ccc2nc(SCC(=O)N3CCCCCC3)nc(=O)n2c1	-1	/	/	44*	/	62*	44*	77*
O=C(/C=C\c1cn(-c2ccccc2)nc1-c1ccccc1)Nc1nccs1	4	-27	-3	50*	-3	50*	32*	72*
